Activity calls are given as the source filed them. The rule behind the calls is not given here.

Data set [1] concerns the target T1, Inhibitor of nuclear factor kappa-B kinase subunit beta (Homo sapiens) (UniProt O14920).
T1 sequence (whole entry): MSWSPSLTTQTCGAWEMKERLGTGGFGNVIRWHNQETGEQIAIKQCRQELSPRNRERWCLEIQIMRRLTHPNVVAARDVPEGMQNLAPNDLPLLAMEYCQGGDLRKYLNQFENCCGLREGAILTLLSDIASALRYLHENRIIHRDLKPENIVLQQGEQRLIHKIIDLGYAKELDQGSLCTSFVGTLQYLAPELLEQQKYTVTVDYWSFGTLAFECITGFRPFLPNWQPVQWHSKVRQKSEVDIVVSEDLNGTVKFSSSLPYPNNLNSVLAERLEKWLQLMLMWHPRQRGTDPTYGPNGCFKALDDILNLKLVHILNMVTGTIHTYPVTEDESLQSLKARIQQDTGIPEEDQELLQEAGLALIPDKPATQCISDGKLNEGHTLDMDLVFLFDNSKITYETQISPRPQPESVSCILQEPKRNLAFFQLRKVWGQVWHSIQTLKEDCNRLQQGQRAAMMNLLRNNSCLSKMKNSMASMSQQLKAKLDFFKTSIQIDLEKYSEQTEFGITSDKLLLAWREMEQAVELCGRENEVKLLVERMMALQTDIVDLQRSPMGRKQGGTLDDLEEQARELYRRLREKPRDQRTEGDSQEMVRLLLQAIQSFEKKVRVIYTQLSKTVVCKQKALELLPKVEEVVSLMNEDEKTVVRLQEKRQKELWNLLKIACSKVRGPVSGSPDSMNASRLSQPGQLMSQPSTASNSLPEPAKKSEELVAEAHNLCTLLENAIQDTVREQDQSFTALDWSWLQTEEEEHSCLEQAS
The data set can be described thus: Inhibition of JRA-031 binding to IKKbeta in TNF-alpha-stimulated human HEK293T cells at 1 uM pretreated with compound for 1 hr followed by labeling with JRA-031 for 1 hr followed by stimulation with TNF-alpha for 1 hr by pull down based mass spectrometry. Format: cell-based. Particulars: HEK-293T.

Data set [2] can be described thus: Cytotoxicity against human Hs578Bst cells assessed as reduction in cell viability measured after 24 hrs by CellTiter-Glo luminescent assay. The format is cell-based. The essentials:
(§1)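 High-throughput viability screen of test agents across a panel of 22 cancerous and noncancerous human cell lines. Viability was read by CellTiter-Glo luminescence.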
On the technique in general: In ATP-based viability assays light output follows the ATP content of the culture.

Data set [3] in a line: Selectivity index, ratio of IC50 for human Hs578Bst cells to EC50 for human SU-DHL-4 cells measured after 24 hrs by CellTiter-Glo luminescent assay. The format is toxicity. To be noted: Hs578Bst cells (IC50) versus SU-DHL-4 cells (EC50). The essentials:
as §1

A further data set relates to RCK8. The data set can be described thus: Cytotoxicity against human RC-K8 cells assessed as reduction in cell viability measured after 24 hrs by CellTiter-Glo luminescent assay. Format: functional, cell-based. Particulars: RCK8, 24 h. The essentials:
as §1

The next data set relates to NCI-H446. The data set can be described thus: Cytotoxicity against human NCI-H446 cells assessed as reduction in cell viability measured after 24 hrs by CellTiter-Glo luminescent assay. Particulars: NCI-H446, 24 h. The format is functional, cell-based. The method, boiled down:
as §1

Data set [4] is described as follows: Selectivity index, ratio of IC50 for human HS895SK cells to EC50 for human CA46 cells measured after 24 hrs by CellTiter-Glo luminescent assay. The method, boiled down:
as §1

A short description of data set [5]: Selectivity index, ratio of IC50 for human Hs888lu cells to EC50 for human HCC1599 cells measured after 24 hrs by CellTiter-Glo luminescent assay. The essentials: as §1
Data set [6] is described as follows: Selectivity index, ratio of IC50 for human Hs895SK cells to EC50 for human HCC1599 cells measured after 24 hrs by CellTiter-Glo luminescent assay. Particulars: Hs895SK cells (IC50) versus HCC1599 cells (EC50). Format: toxicity. The essentials:
as §1

Data set [7] in a line: Selectivity index, ratio of IC50 for human Hs578Bst cells to EC50 for human RC-K8 cells measured after 24 hrs by CellTiter-Glo luminescent assay. Format: toxicity. Particulars: Hs578Bst cells (IC50) versus RC-K8 cells (EC50). The essentials:
as §1

Data set [8] addresses T2, Inhibitor of nuclear factor kappa-B kinase subunit alpha (Homo sapiens) (UniProt O15111).
T2 sequence (whole entry): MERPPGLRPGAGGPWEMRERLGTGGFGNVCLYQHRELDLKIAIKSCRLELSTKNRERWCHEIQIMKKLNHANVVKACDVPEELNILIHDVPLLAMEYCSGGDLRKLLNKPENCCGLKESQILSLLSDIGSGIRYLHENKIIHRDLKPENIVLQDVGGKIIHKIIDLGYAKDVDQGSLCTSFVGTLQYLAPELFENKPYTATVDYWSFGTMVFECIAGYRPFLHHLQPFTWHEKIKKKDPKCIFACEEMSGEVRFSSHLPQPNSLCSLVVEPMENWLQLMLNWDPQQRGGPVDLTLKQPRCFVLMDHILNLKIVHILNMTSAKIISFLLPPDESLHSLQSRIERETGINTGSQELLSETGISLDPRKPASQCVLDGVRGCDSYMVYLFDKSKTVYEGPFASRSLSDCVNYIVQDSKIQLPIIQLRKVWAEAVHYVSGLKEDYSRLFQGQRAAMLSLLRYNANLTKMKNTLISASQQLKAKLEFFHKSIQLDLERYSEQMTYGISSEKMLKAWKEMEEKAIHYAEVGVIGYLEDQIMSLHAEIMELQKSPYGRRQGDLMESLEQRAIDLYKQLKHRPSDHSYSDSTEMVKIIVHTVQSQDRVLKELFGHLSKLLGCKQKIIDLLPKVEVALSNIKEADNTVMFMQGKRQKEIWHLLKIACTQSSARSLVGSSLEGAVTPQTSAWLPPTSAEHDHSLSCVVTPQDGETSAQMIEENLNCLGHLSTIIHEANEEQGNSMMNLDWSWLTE
In words: Inhibition of IKKalpha in human HeLa cells assessed as reduction in IL-1 beta-stimulated IKK alpha nuclear translocation at 10 uM pretreated with compound for 4 hrs followed by stimulation with IL-1 beta for 1 hr by immunohistochemical staining/confocal microscopy. Format: cell-based. The essentials: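 HeLa cells were pretreated with DMSO or test agent for 4 h, then stimulated with IL-1β (or vehicle) for 1 h. NF-κB pathway members were immunostained with AF488-tagged antibodies, nuclei were counterstained with DAPI, and compartmental localization was imaged by confocal microscopy.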

A short description of data set [9]: Selectivity index, ratio of IC50 for human Hs578Bst cells to EC50 for human HCC1599 cells measured after 24 hrs by CellTiter-Glo luminescent assay. The format is toxicity. Particulars: Hs578Bst cells (IC50) versus HCC1599 cells (EC50). The method, boiled down: as §1
A short description of data set [10]: Selectivity index, ratio of IC50 for human Hs578Bst cells to EC50 for human HS578T cells measured after 24 hrs by CellTiter-Glo luminescent assay. Format: toxicity. Particulars: Hs578Bst cells (IC50) versus HS578T cells (EC50). The essentials:
as §1

The test system of a further data set is CA46. In words: Cytotoxicity against human CA46 cells assessed as reduction in cell viability measured after 24 hrs by CellTiter-Glo luminescent assay. Format: functional, cell-based. To be noted: CA46, 24 h. The method, boiled down:
as §1

Data set [11] in a line: Selectivity index, ratio of IC50 for human Hs888lu cells to EC50 for human HS578T cells measured after 24 hrs by CellTiter-Glo luminescent assay. The essentials:
as §1

The test system of another data set is HCC1599. The data set can be described thus: Cytotoxicity against human HCC1599 cells assessed as reduction in cell viability measured after 24 hrs by CellTiter-Glo luminescent assay. Format: functional, cell-based. Particulars: HCC1599, 24 h. The method, boiled down:
as §1

`C=C1C[C@]23C[C@@]1(O)CC[C@H]2[C@@]12C=CC(=O)[C@@](C)(C(=O)O1)[C@H]2[C@@H]3C(=O)OC`: the inhibition entry in data set [1] and in data set [8] was “Active” in each case. Also, the IC50 in data set [2] was above 10 µM. Also, the selectivity ratio at 24 h in data set [3], in data set [6], in [7], in [9] and in data set [10] was 500 throughout. The EC50 was below 0.04 µM in the data set with RCK8, 0.061 µM with NCI-H446, below 0.04 µM in the data set on CA46 and 0.15 µM in the data set on HCC1599. For the same compound, the figures for the “Ratio IC50/EC50” value in data set [4], in data set [5] and in data set [11] were 500, 500 and above 500, respectively.

For orientation: IC50 means the concentration that inhibits the measured activity by half. The EC50 is the concentration at which the effect is half-maximal.

The values are drawn from ChEMBL document CHEMBL4725436, “Gibberellin JRA-003: A Selective Inhibitor of Nuclear Translocation of IKKα” (ACS Med Chem Lett, 2020).
